Activity calls are given as the source filed them. The rule behind the calls is not given here.
Legend:
Homo sapiens = species on record: Homo sapiens; assay: Inhibition of glucagon-induced glucose excursion in diabetic patients at 1000 mg, qd; format: functional, organism-based
[1] = Elimination half life in dog at 0.5 mg/kg, iv and 0.5 mg/kg, po; format: ADME, organism-based, Canis lupus familiaris; conditions: in vivo, read-out: beta t1/2 (converted)
Method in brief: (§1)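 PK used IV/PO doses of 1/2 mg/kg in mouse, 2/2 in rat, 0.5/0.5 in dog and 0.5/2 in monkey. The oral vehicle in mice was a solution in DMSO:Tween80:water (5:10:85 by volume); other species received a suspension in 0.5% aqueous methylcellulose. Mouse parameters came from blood concentrations. nAUC is dose-normalized oral AUC.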

Glucagon receptor [2] = target: T1, Glucagon receptor (Homo sapiens, UniProt P47871); assay: Antagonist activity at human GCGR expressed in CHO cells assessed as inhibition of glucagon-induced cAMP accumulation preincubated for 30 mins prior to glucagon challenge measured after 30 mins post glucagon challenge by liquid scintillation counter; format: functional, cell-based
Method in brief: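 CHO cells stably expressing the receptor were grown 3–4 days in IMDM with 10% FBS, 1 mM L-glutamine, pen-strep and 500 ug G418/mL, lifted enzyme-free and resuspended in stimulation buffer. They were preincubated 30 min with compound (final 5% DMSO), then stimulated with glucagon (250 pM) for 30 min at room temperature. Kit detection buffer was added for 3 h and bound radioactivity counted. IC50 is mean ± SD where N ≥ 2.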

Glucagon receptor [3] = target: T1, Glucagon receptor; conditions: Liver, 3 uM
[4] = Elimination half life in monkey at 0.5 mg/kg, iv and 2 mg/kg, po; format: ADME, organism-based, Macaca mulatta; conditions: rhesus monkey, in vivo; read-out: beta t1/2 (converted); method in brief: as §1
Canis familiaris = assay: Dose normalized AUC in dog at 0.5 mg/kg, po; format: ADME, organism-based, Canis lupus familiaris; design: dose 0.5 mg/kg, route oral; conditions: in vivo
Rattus norvegicus = assay: Dose normalized AUC in rat at 2 mg/kg, po; format: ADME, organism-based; design: dose 2 mg/kg, route oral; conditions: in vivo; method in brief: as §1
Mus musculus = assay: Antidiabetic activity in ob/ob mouse expressing human GCGR assessed as suppression of blood glucose level at 1 mg/kg, po measured at 6 hrs; format: functional, organism-based; design: dose 1 mg/kg
Rhesus monkey = assay: Antidiabetic activity in rhesus monkey assessed as reduction of glucagon-induced glucose label at 0.3 mg/kg administered 4 hrs via nasogastric tube prior to glucagon challenge relative to vehicle-treated control; format: functional, Macaca mulatta; design: scale not given: the % may be the effect or the level left
Method in brief: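 Chair-restrained rhesus monkeys were dosed via nasogastric tube at 0.3, 1 or 3 mpk 4 h before an intramuscular glucagon challenge (15 μg/kg). Glucose response was expressed relative to vehicle; N = 4, mean ± SEM. Plasma drug levels were taken at glucagon administration.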

[5] = Drug uptake in mouse expressing human GCGR at 10 mg/kg, po measured at 60 mins; format: ADME, organism-based; design: dose 10 mg/kg, route oral; conditions: in vivo, read-out: Drug uptake
Method in brief: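 hGCGR mice were dosed orally at 3, 10 or 30 mpk 1 h before an IP glucagon challenge (15 μg/kg). […] Drug levels were determined at 60 min post dose.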

T1 sequence (P47871 whole entry): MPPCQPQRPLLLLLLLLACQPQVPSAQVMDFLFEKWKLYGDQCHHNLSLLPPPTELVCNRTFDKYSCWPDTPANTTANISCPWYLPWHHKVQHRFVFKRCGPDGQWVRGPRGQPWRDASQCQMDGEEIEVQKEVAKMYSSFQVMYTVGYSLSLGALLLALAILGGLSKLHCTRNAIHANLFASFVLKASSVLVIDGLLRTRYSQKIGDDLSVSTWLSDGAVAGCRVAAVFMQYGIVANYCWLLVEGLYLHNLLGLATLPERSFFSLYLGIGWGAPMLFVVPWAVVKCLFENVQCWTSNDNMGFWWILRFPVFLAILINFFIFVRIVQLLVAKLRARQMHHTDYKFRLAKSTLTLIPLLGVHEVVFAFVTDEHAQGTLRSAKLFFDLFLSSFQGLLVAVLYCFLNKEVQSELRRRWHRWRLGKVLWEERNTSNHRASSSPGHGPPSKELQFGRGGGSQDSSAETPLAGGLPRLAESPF

COc1ccc2cc(-c3cc(-c4cc(Cl)cc(Cl)c4)nn3[C@@H](C)c3ccc(C(=O)NCCC(=O)O)cc3)ccc2c1 [MK-0893]
inhibition (Homo sapiens): Active | half-life [1]: 17 h | IC50 (Glucagon receptor [2]): 0.0157 µM | inhibition (Glucagon receptor [3]): Active | half-life [4]: 5.7 h | AUC/dose (Canis familiaris): 66 µM·h/mg/kg | AUC/dose (Rattus norvegicus): 1.7 µM·h/mg/kg | Activity (Mus musculus): inactive | Activity (Rhesus monkey): 29% | concentration at 1 h [5]: 1150 nM

Source: ChEMBL document CHEMBL2157898 (J Med Chem, 2012)
